In ChEMBL document CHEMBL1914352, “Design, synthesis, docking, and biological evaluation of novel diazide-containing isoxazole- and pyrazole-based histone deacetylase probes” (J Med Chem, 2011) one finds IC50 and Activity data, which are given here for two compounds.

SMILES strings stand for the structures. pIC50: −log10 of the molar value. Calls of active or inactive are those of the source. The rule behind the calls is not given here. Some results are limits rather than exact numbers.

Assay [1] addresses T1, Matrix metalloproteinase-14 (Homo sapiens, UniProt P50281). As to the kind of experiment: Inhibition of MMP14.
In another assay the target is T2, Interstitial collagenase (Homo sapiens, UniProt P03956).
T2 sequence (P03956 whole entry): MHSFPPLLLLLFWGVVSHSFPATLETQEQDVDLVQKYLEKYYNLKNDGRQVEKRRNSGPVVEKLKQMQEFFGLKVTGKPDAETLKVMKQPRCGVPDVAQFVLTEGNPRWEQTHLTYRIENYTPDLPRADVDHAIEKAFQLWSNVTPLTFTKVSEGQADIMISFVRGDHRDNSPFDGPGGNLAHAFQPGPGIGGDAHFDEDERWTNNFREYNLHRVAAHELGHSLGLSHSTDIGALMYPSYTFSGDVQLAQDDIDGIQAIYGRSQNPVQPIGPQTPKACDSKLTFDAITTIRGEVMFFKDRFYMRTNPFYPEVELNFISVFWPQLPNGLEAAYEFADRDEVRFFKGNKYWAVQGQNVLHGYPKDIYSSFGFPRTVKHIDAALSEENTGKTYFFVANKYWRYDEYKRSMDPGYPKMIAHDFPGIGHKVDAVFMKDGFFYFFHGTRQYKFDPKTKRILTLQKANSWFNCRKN
The assay is described as follows: Inhibition of MMP1.

In the next assay the test system is HepG2. As to the kind of experiment: Induction of apoptosis in human HepG2 cells assessed as cleavage of caspase 3 at 1 to 10 uM after 14 hrs by Western blot analysis. The format is functional, cell-based. In a few lines: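 HepG2 cells are seeded at 2.7×10^5 cells/well in D7 medium (DMEM, 7% FBS), refed after 24 h, and after 1 h at 37 °C treated with DMSO or 1, 5 or 10 µM inhibitor. Lysis is in ice-cold 1% CHAPSO buffer (50 mM Hepes pH 7.4), 45 min at 4 °C. Immunoblots are probed for cleaved caspase 3 Asp175, acetyl-Lys373 p53, total p53 and GAPDH, detected by chemiluminescence, with band densitometry.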
On the technique in general: Immunoblotting shows a protein as a band on a membrane.

Assay [2] addresses T1, Matrix metalloproteinase-14. As to the kind of experiment: Inhibition of MMP14 assessed as activity remaining at […].
Assay [3] addresses T3, Interstitial collagenase (Homo sapiens) (UniProt P03956).
T3 sequence (whole entry): T2 sequence (P03956 whole entry)
The assay is described as follows: Inhibition of MMP1 assessed as activity remaining at […].

On to `[N-]=[N+]=NCc1cc(N=[N+]=[N-])cc(C(=O)Nc2ccc(-c3cc(C(=O)NCCCCCCC(=O)NO)no3)cc2)c1`, for which the pIC50 (usually −log10 of the IC50, conventionally taken in molar units) in assay [1] is 5.03; at Interstitial collagenase, 3.97. Further, the outcome in the assay with HepG2 was Active.
On to `[N-]=[N+]=NCc1cc(Cn2cc(NC(=O)CCCCCCC(=O)NO)cn2)cc(N=[N+]=[N-])c1`, for which the Activity in assay [2] and in assay [3] was more than 70% in each case.
